{"source": "paper PMC3947039", "about": "(ACS chemical biology, 2013)", "key": {"[1]": {"system": "non-diabetic wounds in humans", "conditions": "cited from earlier work"}, "[2]": {"system": "non-diabetic wounds in pigs", "conditions": "cited from earlier work"}, "[3]": {"system": "non-diabetic wounds in rats", "conditions": "cited from earlier work"}, "[4]": {"system": "MMP-1", "conditions": "at 250 μM; cited from earlier work"}, "[5]": {"target": "ADAM17", "conditions": "read-out: Ki ADAM17; competitive; cited from earlier work"}, "[6]": {"system": "db/db mice", "experiment": "Excisional diabetic wound-healing model, topical treatment", "format": "in vivo, mouse", "in_short": "(§1)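 Test compound dissolved in saline at 5.0 mg mL−1 as the dosing solution; saline vehicle; both filter-sterilised. Applied topically to excisional wounds in db/db or wild-type mice. Wound healing scored on days 1, 3, 7, 10 and 14, with n = 35, 28, 21, 14 and 7 mice on those days. Results given as mean ± SD, with treated versus vehicle compared statistically.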"}, "[7]": {"system": "db/db mice", "experiment": "H&E staining of wounds, re-epithelialization, db/db mice", "format": "in vivo, mouse", "conditions": "topical, day 14", "in_short": "(§2)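 Wounds were treated topically with the test compound in saline, or with saline vehicle alone. Wounds were imaged at a common scale. Day-14 wound tissue was H&E stained, and the re-epithelialized region was traced on the sections.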"}, "[8]": {"system": "apoptotic cells in wounds of diabetic mice", "experiment": "TUNEL apoptosis detection in diabetic wound tissues", "format": "in vivo, mouse", "conditions": "versus vehicle"}, "[9]": {"system": "ADAM9", "conditions": "at 20 μM; cited from earlier work"}, "[10]": {"system": "ADAM10", "conditions": "at 20 μM; cited from earlier work"}, "[11]": {"system": "MMP-19", "conditions": "at 30 μM; cited from earlier work"}, "[12]": {"system": "MMP-7", "conditions": "at 250 μM; cited from earlier work"}, "[13]": {"target": "MMP-9 (Mus musculus, UniProt P41245)", "sequence (P41245 108-730)": "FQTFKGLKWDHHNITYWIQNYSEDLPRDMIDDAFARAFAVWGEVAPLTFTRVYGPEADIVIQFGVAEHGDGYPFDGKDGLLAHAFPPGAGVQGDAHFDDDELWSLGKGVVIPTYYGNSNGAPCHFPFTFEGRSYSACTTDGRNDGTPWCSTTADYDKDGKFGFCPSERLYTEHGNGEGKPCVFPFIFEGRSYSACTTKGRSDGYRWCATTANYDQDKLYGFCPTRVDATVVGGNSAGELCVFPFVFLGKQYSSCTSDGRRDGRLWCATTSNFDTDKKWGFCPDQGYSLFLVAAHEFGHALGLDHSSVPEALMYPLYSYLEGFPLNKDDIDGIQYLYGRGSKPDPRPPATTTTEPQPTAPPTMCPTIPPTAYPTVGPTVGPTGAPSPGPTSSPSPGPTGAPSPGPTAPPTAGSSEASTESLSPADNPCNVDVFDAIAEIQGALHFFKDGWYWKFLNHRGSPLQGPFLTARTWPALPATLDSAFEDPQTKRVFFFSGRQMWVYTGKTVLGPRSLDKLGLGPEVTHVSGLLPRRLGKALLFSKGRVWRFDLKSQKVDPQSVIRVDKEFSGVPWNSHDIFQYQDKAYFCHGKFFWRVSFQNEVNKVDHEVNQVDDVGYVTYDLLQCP", "experiment": "In-situ zymography with DQ-gel in diabetic wound tissues", "format": "in vivo", "conditions": "db/db mice, versus vehicle", "in_short": "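db/db wounds were treated topically with the test compound or vehicle. Wound sections were incubated with the fluorogenic MMP gelatin substrate DQ-gel to localise MMP activity in situ. Nuclei were counterstained with DAPI, and the green fluorescence was imaged merged with the DAPI signal.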"}, "[14]": {"system": "wild-type mice", "experiment": "H&E staining of wounds, re-epithelialization, wild-type mice", "format": "in vivo, mouse", "conditions": "topical, day 14", "in_short": "as §2"}, "[15]": {"system": "wild-type mice", "experiment": "Excisional wound-healing model in wild-type mice, topical treatment", "format": "in vivo, mouse", "in_short": "as §1"}}, "data": [{"smiles": "CNC(=O)[C@H](Cc1c[nH]c2ccccc12)NC(=O)[C@@H](CC(=O)NO)CC(C)C", "note": "[ilomastat]", "values": [{"measurement": "epithelialization", "setting": "[1]", "value": "diminished epithelialization"}, {"measurement": "wound closure", "setting": "[1]", "value": "delayed wound closure"}, {"measurement": "epithelialization", "setting": "[2]", "value": "diminished epithelialization"}, {"measurement": "wound closure", "setting": "[2]", "value": "delayed wound closure"}, {"measurement": "epithelialization", "setting": "[3]", "value": "diminished epithelialization"}, {"measurement": "wound closure", "setting": "[3]", "value": "delayed wound closure"}]}, {"smiles": "Nc1ccc(Oc2ccc(S(=O)(=O)CC3CS3)cc2)cc1", "note": "(stereo not shown) [ND-322]", "values": [{"measurement": "inhibition of MMP-1", "setting": "[4]", "value": 10, "unit": "%"}, {"measurement": "Ki", "setting": "[5]", "value": "15.7 ± 2", "unit": "µM"}, {"measurement": "wound healing as a percentage of the initial wound area", "setting": "[6]; day 10, mean ± SD", "value": "70 ± 16", "unit": "%"}, {"measurement": "wound healing as a percentage of the initial wound area", "setting": "[6]; day 14, mean ± SD", "value": "92 ± 4", "unit": "%"}, {"measurement": "wound healing, difference versus vehicle-treated", "setting": "[6]; days 1, 3 and 7, p > 0.2", "value": "not statistically significant"}, {"measurement": "re-epithelialization (H&E staining)", "setting": "[7]", "value": "complete re-epithelialization"}, {"measurement": "apoptosis in wound tissues (TUNEL)", "setting": "[8]", "value": "significantly decreased"}, {"measurement": "inhibition of ADAM9", "setting": "[9]", "value": 30, "unit": "%"}, {"measurement": "inhibition of ADAM10", "setting": "[10]", "value": 21, "unit": "%"}, {"measurement": "inhibition of MMP-19", "setting": "[11]", "value": 9, "unit": "%"}, {"measurement": "inhibition of MMP-7", "setting": "[12]", "value": 16, "unit": "%"}, {"measurement": "gelatinase activity (due to MMP-9) in wound tissues", "setting": "[13]", "value": "significantly decreased"}, {"measurement": "re-epithelialization (H&E staining)", "setting": "[14]", "value": "complete re-epithelialization"}, {"measurement": "wound healing as a percentage of the initial wound area", "setting": "[15]; day 7, mean ± SD", "value": "62 ± 19", "unit": "%"}, {"measurement": "wound healing as a percentage of the initial wound area", "setting": "[15]; day 10, mean ± SD", "value": "82 ± 11", "unit": "%"}, {"measurement": "wound healing as a percentage of the initial wound area", "setting": "[15]; day 14, mean ± SD", "value": "96 ± 4", "unit": "%"}]}]}
